From ChEMBL document CHEMBL1133614, “Novel radiotracers for imaging the serotonin transporter by positron emission tomography: synthesis, radiosynthesis, and in vitro and ex vivo evaluation of (11)C-labeled 2-(phenylthio)araalkylamines” (J Med Chem, 2000)

Key:
[1] = Half-life of washout rate of radioactivity from the cerebellum.; format: ADME, tissue-based
Summary of the method: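 Rats received the 11C tracer by tail vein (3-30 MBq, 350-450 ng, buffered saline), 3 per time point. Cerebellar radioactivity (%ID/g) was followed over time after injection, and the half-life of its washout was derived from that time course.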

[2] = Log P at pH 7.4; format: physicochemical; conditions: buffer
Summary of the method: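 Partition of the radiolabelled compound between 1-octanol and 0.02 M phosphate buffer at pH 7.4.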

[3] = species on record: Rattus norvegicus; assay: Biodistribution of radioactivity in rat thalamus upon Tail-Vein injection of [11C]-labeled compound after 15 min; format: ADME, organism-based; conditions: in vivo, iv, 0.25 h
[4] = species on record: Rattus norvegicus; assay: Biodistribution of radioactivity in rat thalamus upon Tail-Vein injection of [11C]-labeled compound after 30 min; format: ADME, organism-based; conditions: in vivo, iv, 0.5 h
[5] = species on record: Rattus norvegicus; assay: Biodistribution of radioactivity in rat thalamus upon Tail-Vein injection of [11C]-labeled compound after 45 min; format: ADME, organism-based; conditions: in vivo, iv, 0.75 h
[6] = species on record: Rattus norvegicus; assay: Biodistribution of radioactivity in rat blood upon Tail-Vein injection of [11C]-labeled compound after 15 min; format: ADME, organism-based; conditions: in vivo, iv, 0.25 h
[7] = species on record: Rattus norvegicus; assay: Biodistribution of radioactivity in rat blood upon Tail-Vein injection of [11C]-labeled compound after 30 min; format: ADME, organism-based; conditions: in vivo, iv, 0.5 h
[8] = species on record: Rattus norvegicus; assay: Biodistribution of radioactivity in rat blood upon Tail-Vein injection of [11C]-labeled compound after 45 min; format: ADME, organism-based; conditions: in vivo, iv, 0.75 h
[9] = species on record: Rattus norvegicus; assay: Biodistribution of radioactivity in rat blood upon Tail-Vein injection of [11C]-labeled compound after 5 min; format: ADME, organism-based; conditions: in vivo, iv
[10] = species on record: Rattus norvegicus; assay: Biodistribution of radioactivity in rat blood upon Tail-Vein injection of [11C]-labeled compound after 60 min; format: ADME, organism-based; conditions: in vivo, iv, 1 h
[11] = species on record: Rattus norvegicus; assay: Biodistribution of radioactivity in rat cerebellum upon Tail-Vein injection of [11C]-labeled compound after 15 min; format: ADME, organism-based; conditions: in vivo, iv, 0.25 h
[12] = species on record: Rattus norvegicus; assay: Biodistribution of radioactivity in rat cerebellum upon Tail-Vein injection of [11C]-labeled compound after 30 min; format: ADME, organism-based; conditions: in vivo, iv, 0.5 h
[13] = species on record: Rattus norvegicus; assay: Biodistribution of radioactivity in rat cerebellum upon Tail-Vein injection of [11C]-labeled compound after 45 min; format: ADME, organism-based; conditions: in vivo, iv, 0.75 h
[14] = species on record: Rattus norvegicus; assay: Biodistribution of radioactivity in rat cerebellum upon Tail-Vein injection of [11C]-labeled compound after 5 min; format: ADME, organism-based; conditions: in vivo, iv
[15] = species on record: Rattus norvegicus; assay: Biodistribution of radioactivity in rat cerebellum upon Tail-Vein injection of [11C]-labeled compound after 60 min; format: ADME, organism-based; conditions: in vivo, iv, 1 h
[16] = species on record: Rattus norvegicus; assay: Biodistribution of radioactivity in rat cortex upon Tail-Vein injection of [11C]-labeled compound after 15 min; format: ADME, organism-based; conditions: in vivo, iv, 0.25 h
[17] = species on record: Rattus norvegicus; assay: Biodistribution of radioactivity in rat cortex upon Tail-Vein injection of [11C]-labeled compound after 30 min; format: ADME, organism-based; conditions: in vivo, iv, 0.5 h
[18] = species on record: Rattus norvegicus; assay: Biodistribution of radioactivity in rat cortex upon Tail-Vein injection of [11C]-labeled compound after 45 min; format: ADME, organism-based; conditions: in vivo, iv, 0.75 h
[19] = species on record: Rattus norvegicus; assay: Biodistribution of radioactivity in rat thalamus upon Tail-Vein injection of [11C]-labeled compound after 5 min; format: ADME, organism-based; conditions: in vivo, iv
[20] = species on record: Rattus norvegicus; assay: Biodistribution of radioactivity in rat cortex upon Tail-Vein injection of [11C]-labeled compound after 5 min; format: ADME, organism-based; conditions: in vivo, iv
[21] = species on record: Rattus norvegicus; assay: Biodistribution of radioactivity in rat cortex upon Tail-Vein injection of [11C]-labeled compound after 60 min; format: ADME, organism-based; conditions: in vivo, iv, 1 h
[22] = species on record: Rattus norvegicus; assay: Biodistribution of radioactivity in rat hippocampus upon Tail-Vein injection of [11C]-labeled compound after 15 min; format: ADME, organism-based; conditions: in vivo, iv, 0.25 h
[23] = species on record: Rattus norvegicus; assay: Biodistribution of radioactivity in rat hippocampus upon Tail-Vein injection of [11C]-labeled compound after 30 min; format: ADME, organism-based; conditions: in vivo, iv, 0.5 h
[24] = species on record: Rattus norvegicus; assay: Biodistribution of radioactivity in rat hippocampus upon Tail-Vein injection of [11C]-labeled compound after 45 min; format: ADME, organism-based; conditions: in vivo, iv, 0.75 h
[25] = species on record: Rattus norvegicus; assay: Biodistribution of radioactivity in rat hippocampus upon Tail-Vein injection of [11C]-labeled compound after 5 min; format: ADME, organism-based; conditions: in vivo, iv
[26] = species on record: Rattus norvegicus; assay: Biodistribution of radioactivity in rat hippocampus upon Tail-Vein injection of [11C]-labeled compound after 60 min; format: ADME, organism-based; conditions: in vivo, iv, 1 h
[27] = species on record: Rattus norvegicus; assay: Biodistribution of radioactivity in rat hypothalamus upon Tail-Vein injection of [11C]-labeled compound after 15 min; format: ADME, organism-based; conditions: in vivo, iv, 0.25 h
[28] = species on record: Rattus norvegicus; assay: Biodistribution of radioactivity in rat hypothalamus upon Tail-Vein injection of [11C]-labeled compound after 30 min; format: ADME, organism-based; conditions: in vivo, iv, 0.5 h
[29] = species on record: Rattus norvegicus; assay: Biodistribution of radioactivity in rat hypothalamus upon Tail-Vein injection of [11C]-labeled compound after 45 min; format: ADME, organism-based; conditions: in vivo, iv, 0.75 h
[30] = species on record: Rattus norvegicus; assay: Biodistribution of radioactivity in rat hypothalamus upon Tail-Vein injection of [11C]-labeled compound after 5 min; format: ADME, organism-based; conditions: in vivo, iv
[31] = species on record: Rattus norvegicus; assay: Biodistribution of radioactivity in rat hypothalamus upon Tail-Vein injection of [11C]-labeled compound after 60 min; format: ADME, organism-based; conditions: in vivo, iv, 1 h
[32] = species on record: Rattus norvegicus; assay: Biodistribution of radioactivity in rat striatum upon Tail-Vein injection of [11C]-labeled compound after 15 min; format: ADME, organism-based; conditions: in vivo, iv, 0.25 h
[33] = species on record: Rattus norvegicus; assay: Biodistribution of radioactivity in rat striatum upon Tail-Vein injection of [11C]-labeled compound after 30 min; format: ADME, organism-based; conditions: in vivo, iv, 0.5 h
[34] = species on record: Rattus norvegicus; assay: Biodistribution of radioactivity in rat striatum upon Tail-Vein injection of [11C]-labeled compound after 45 min; format: ADME, organism-based; conditions: in vivo, iv, 0.75 h
[35] = species on record: Rattus norvegicus; assay: Biodistribution of radioactivity in rat striatum upon Tail-Vein injection of [11C]-labeled compound after 5 min; format: ADME, organism-based; conditions: in vivo, iv
[36] = species on record: Rattus norvegicus; assay: Biodistribution of radioactivity in rat striatum upon Tail-Vein injection of [11C]-labeled compound after 60 min; format: ADME, organism-based; conditions: in vivo, iv, 1 h
[37] = biological target: Sodium-dependent serotonin transporter (Homo sapiens, UniProt P31645); assay: In vitro binding affinity on cloned Serotonin transporter
Sequence of Sodium-dependent serotonin transporter (P31645 whole entry): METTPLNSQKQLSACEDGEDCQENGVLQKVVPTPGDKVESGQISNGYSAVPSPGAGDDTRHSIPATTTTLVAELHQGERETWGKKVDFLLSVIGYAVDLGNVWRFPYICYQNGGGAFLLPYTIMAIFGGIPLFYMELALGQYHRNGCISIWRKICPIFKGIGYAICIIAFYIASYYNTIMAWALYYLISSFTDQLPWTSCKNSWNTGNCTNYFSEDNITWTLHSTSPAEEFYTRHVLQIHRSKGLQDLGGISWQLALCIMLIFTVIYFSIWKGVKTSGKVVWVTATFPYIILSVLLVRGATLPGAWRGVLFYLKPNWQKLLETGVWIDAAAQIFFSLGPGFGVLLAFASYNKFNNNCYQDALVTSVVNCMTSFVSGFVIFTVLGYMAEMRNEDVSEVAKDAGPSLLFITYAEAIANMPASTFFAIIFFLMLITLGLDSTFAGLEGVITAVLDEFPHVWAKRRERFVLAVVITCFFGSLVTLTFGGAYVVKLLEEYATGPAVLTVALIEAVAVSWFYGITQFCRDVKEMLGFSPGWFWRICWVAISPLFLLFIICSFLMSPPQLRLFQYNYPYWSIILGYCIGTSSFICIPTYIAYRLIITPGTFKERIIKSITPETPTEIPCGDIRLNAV
Summary of the method: (§1)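 Competition binding in triplicate on membranes from cloned human transporters. Radioligands: SERT [3H]paroxetine 0.2 nM with 10.3 µg protein, NET [3H]nisoxetine 1.0 nM with 16.9 µg, DAT [3H]WIN 35,428 1.0 nM with 6.2 µg. Buffer 50 mM Tris-Cl pH 7.4 with 150 mM NaCl/5 mM KCl (SERT, NET) or 100 mM NaCl (DAT). Incubated 40 min at 37 °C, then filtered on PEI-soaked GF/B filters. Nonspecific binding set with duloxetine 1 µM (SERT), desipramine 10 µM (NET) or nomifensine 10 µM (DAT). IC50 from nonlinear fit; Ki by Cheng-Prusoff.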

[38] = species on record: Rattus norvegicus; assay: Biodistribution of radioactivity in rat thalamus upon Tail-Vein injection of [11C]-labeled compound after 60 min; format: ADME, organism-based; conditions: in vivo, iv, 1 h
[39] = biological target: Sodium-dependent dopamine transporter (Homo sapiens, UniProt Q01959); assay: In vitro binding affinity on cloned Dopamine transporter; summary of the method: as §1
Sequence of Sodium-dependent dopamine transporter (Q01959 whole entry): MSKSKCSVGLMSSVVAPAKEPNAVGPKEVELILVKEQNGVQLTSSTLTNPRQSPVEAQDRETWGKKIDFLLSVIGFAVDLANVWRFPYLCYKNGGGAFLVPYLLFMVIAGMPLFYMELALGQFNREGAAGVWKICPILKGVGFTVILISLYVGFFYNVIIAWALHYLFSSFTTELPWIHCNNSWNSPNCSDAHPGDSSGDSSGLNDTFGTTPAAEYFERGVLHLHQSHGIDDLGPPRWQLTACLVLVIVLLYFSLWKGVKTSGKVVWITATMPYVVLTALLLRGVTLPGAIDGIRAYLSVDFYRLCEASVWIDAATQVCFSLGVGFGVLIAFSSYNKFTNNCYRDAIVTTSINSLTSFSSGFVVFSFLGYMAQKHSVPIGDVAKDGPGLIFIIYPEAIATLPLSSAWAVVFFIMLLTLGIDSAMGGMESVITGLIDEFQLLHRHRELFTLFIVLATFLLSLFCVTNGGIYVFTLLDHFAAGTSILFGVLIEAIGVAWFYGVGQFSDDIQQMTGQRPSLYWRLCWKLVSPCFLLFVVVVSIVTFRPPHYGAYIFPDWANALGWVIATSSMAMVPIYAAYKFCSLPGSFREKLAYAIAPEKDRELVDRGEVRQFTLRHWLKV

[40] = biological target: Sodium-dependent noradrenaline transporter (Homo sapiens, UniProt P23975); assay: In vitro binding affinity on cloned Norepinephrine transporter
Sequence of Sodium-dependent noradrenaline transporter (P23975 whole entry): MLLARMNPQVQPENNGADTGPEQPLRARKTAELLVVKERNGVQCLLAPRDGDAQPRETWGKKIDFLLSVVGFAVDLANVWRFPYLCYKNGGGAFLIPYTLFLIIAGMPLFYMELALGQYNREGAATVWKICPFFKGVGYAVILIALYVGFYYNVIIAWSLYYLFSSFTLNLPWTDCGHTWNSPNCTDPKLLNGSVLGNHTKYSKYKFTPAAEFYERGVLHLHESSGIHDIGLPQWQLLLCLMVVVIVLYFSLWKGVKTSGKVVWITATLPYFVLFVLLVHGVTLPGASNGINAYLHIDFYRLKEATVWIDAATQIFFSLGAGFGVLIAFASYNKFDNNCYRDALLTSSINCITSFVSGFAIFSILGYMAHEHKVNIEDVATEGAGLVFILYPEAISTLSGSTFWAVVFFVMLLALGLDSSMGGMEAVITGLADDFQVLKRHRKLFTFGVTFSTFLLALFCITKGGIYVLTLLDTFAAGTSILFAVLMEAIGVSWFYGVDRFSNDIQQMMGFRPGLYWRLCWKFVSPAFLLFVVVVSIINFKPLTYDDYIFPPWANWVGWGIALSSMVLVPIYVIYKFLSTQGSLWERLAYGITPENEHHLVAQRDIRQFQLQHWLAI
Summary of the method: as §1, with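 “transporters.” for “transporters. Radioligands: SERT [3H]paroxetine 0.2 nM with 10.3 µg protein, NET [3H]nisoxetine 1.0 nM with 16.9 µg, DAT [3H]WIN 35,428 1.0 nM with 6.2 µg.”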

| Structure (SMILES) | T1/2 [1] | ID/g [3] | ID/g [4] | ID/g [5] | ID/g [6] | ID/g [7] | ID/g [8] | ID/g [9] | ID/g [10] | ID/g [11] | ID/g [12] | ID/g [13] | ID/g [14] | ID/g [15] | ID/g [16] | ID/g [17] | ID/g [18] | ID/g [19] | ID/g [20] | ID/g [21] | also measured |
| --- | --- | --- | --- | --- | --- | --- | --- | --- | --- | --- | --- | --- | --- | --- | --- | --- | --- | --- | --- | --- | --- |
| CN(C)Cc1ccccc1Sc1ccc(C#N)cc1N [DASB] | 15.6 min | 1.21% | 0.8% | 0.64% | 0.31% | 0.22% | 0.1% | 0.58% | 0.06% | 0.54% | 0.27% | 0.13% | 0.76% | 0.07% | 1.29% | 0.74% | 0.48% | 1.15% | 1.46% | 0.32% | logD [2]: 2.707; ID/g [22]: 1.06%; ID/g [23]: 0.72%; ID/g [24]: 0.49%; ID/g [25]: 1.13%; ID/g [26]: 0.35%; ID/g [27]: 1.39%; ID/g [28]: 1.02%; ID/g [29]: 0.8%; ID/g [30]: 1.25%; ID/g [31]: 0.62%; ID/g [32]: 1.24%; ID/g [33]: 0.77%; ID/g [34]: 0.55%; ID/g [35]: 1.24%; ID/g [36]: 0.35%; Ki [37]: 1.1 nM; ID/g [38]: 0.49%; Ki [39]: 1420 nM |
| COc1ccc(Sc2ccccc2CN(C)C)c(N)c1 | 18.8 min | 1.13% | 0.83% | 0.71% | 0.17% | 0.13% | 0.1% | 0.3% | 0.07% | 0.52% | 0.27% | 0.2% | 0.8% | 0.1% | 1.11% | 0.7% | 0.54% | 1.12% | 1.37% | 0.36% | logD ([2]; read-out: logD): 2.83; ID/g [22]: 0.98%; ID/g [23]: 0.74%; ID/g [24]: 0.56%; ID/g [25]: 1.09%; ID/g [26]: 0.38%; ID/g [27]: 1.31%; ID/g [28]: 1.08%; ID/g [29]: 0.89%; ID/g [30]: 1.22%; ID/g [31]: 0.63%; ID/g [32]: 1.07%; ID/g [33]: 0.76%; ID/g [34]: 0.58%; ID/g [35]: 1.19%; ID/g [36]: 0.38%; Ki [40]: 1990 nM; Ki [37]: 1.89 nM; ID/g [38]: 0.48%; Ki [39]: 2650 nM |
